Data taken from ChEMBL document CHEMBL1154745, “Synthesis and biological evaluation of N-aryl-1,4-dihydropyridines as novel antidyslipidemic and antioxidant agents” (2010).

Key:
[1] = system: Rattus norvegicus; test: Antidyslipidemic activity against triton-induced hyperlipidemia in Charles Foster rat assessed as reduction in plasma phospholipid level at 100 mg/kg, po after 18 hrs relative to control; format: functional; set-up: scale not given: the % may be the effect or the level left
Outline: (§1)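 Adult male Charles Foster rats (200–225 g) were given Triton WR-1339 400 mg/kg i.p. Test agent was suspended in 0.2% w/v gum acacia in water and dosed orally at the same time. There were five rats per group, and controls received vehicle. At 18 h, retro-orbital blood was taken into EDTA and centrifuged at 2500g, 4 °C, 10 min. Plasma was diluted 1:3 in saline, and lipids were measured by standard enzymatic kits.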

[2] = system: Rattus norvegicus; test: Antidyslipidemic activity against triton-induced hyperlipidemia in Charles Foster rat assessed as reduction in plasma triglyceride level at 100 mg/kg, po after 18 hrs relative to control; format: functional; set-up: scale not given: the % may be the effect or the level left; outline: as §1
[3] = system: Rattus norvegicus; test: Antidyslipidemic activity against triton-induced inhibition of post heparin lipolytic activity in Charles Foster rat at 100 mg/kg, po after 18 hrs; format: functional; set-up: scale not given: the % may be the effect or the level left
Outline: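 Triton WR-1339 hyperlipidemia model in male Charles Foster rats (200–225 g): 400 mg/kg i.p. triton plus oral test agent in gum acacia suspension, with five rats per group. After 18 h, post-heparin lipolytic activity was determined by the Wing and Robinson method on plasma, using spectrophotometry and an auto-analyzer.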

[4] = Antioxidant activity assessed as superoxide radical scavenging activity at 100 ug/ml; format: functional
Outline: (§2)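 Superoxide was generated enzymatically by xanthine with xanthine oxidase (0.04 U) and nitroblue tetrazolium in 100 mM phosphate buffer, pH 8.2, with or without test agent. Mixtures were incubated at 37 °C for 30 min and stopped with glacial acetic acid. Formazan formation was measured spectrophotometrically.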

[5] = Antioxidant activity assessed as superoxide radical scavenging activity at 200 ug/ml; format: functional; outline: as §2
[6] = Antioxidant activity assessed as inhibition of microsomal lipid peroxidation at 200 ug/mL; format: functional; set-up: scale not given: the % may be the effect or the level left
Outline: (§3)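 Inhibition of lipid peroxidation in microsomal fractions, sonicated in phosphate buffer, was read out as nmol MDA formed/h/mg protein.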

[7] = Antioxidant activity assessed as hydroxyl radical scavenging activity at 100 ug/ml; format: functional
[8] = Antioxidant activity assessed as hydroxyl radical scavenging activity at 200 ug/ml; format: functional
[9] = system: Rattus norvegicus; test: Antidyslipidemic activity against triton-induced hyperlipidemia in Charles Foster rat assessed as reduction in total cholesterol level at 100 mg/kg, po after 18 hrs relative to control
[10] = Antioxidant activity assessed as inhibition of microsomal lipid peroxidation at 100 ug/mL; format: functional; set-up: scale not given: the % may be the effect or the level left; outline: as §3

SMILES | Activity [1] [%] | Activity [2] [%] | Activity [3] [%] | Activity [4] [%] | Activity [5] [%] | Activity [6] [%] | Activity [7] [%] | Activity [8] [%] | total cholesterol lowering [9] [%] | Activity [10] [%]
CCOC(=O)C1=C(C)N(c2ccc(Cl)cc2)C=CC1c1ccccc1 (stereo unspecified) | 16.5 | 9.8 | 8.3 | -19.1 | -37.4 | -34.4 | -20.8 | -31.1 | 16 | –
CCOC(=O)C1=C(C)N(c2ccccc2)C=CC1c1ccccc1 (stereo unspecified) | 28.5 | 25.3 | 16.3 | -21.5 | -34 | -37.1 | -13.8 | -29.3 | 21.9 | -19.9
OC[C@@H](O)[C@@H](O)[C@H](O)[C@H](O)CO | – | – | – | – | – | – | -31.2 | -44.5 | – | –
COC(=O)C1=C(C)N(c2cccc(C)c2C)C=C(C)C1c1ccccc1 (stereo unspecified) | 23.9 | 25.7 | 23.7 | -23.6 | -32.2 | -33.1 | -19.7 | -29.3 | 24.1 | -22.7
COC(=O)C1=C(C)N(c2ccccc2)C=CC1c1ccc(OC)cc1 (stereo unspecified) | 18.7 | 18.7 | 9.8 | -29.8 | -44.8 | -30.3 | -18.3 | -27.7 | 18.1 | -17.6
CCOC(=O)C1=C(C)N(c2ccc(C)cc2)C=CC1c1ccccc1 (stereo unspecified) | 23.7 | 21.2 | 24.9 | -22.9 | -35.8 | -38.4 | -20.7 | -32.7 | 18.7 | -23.5
COC(=O)C1=C(C)N(c2ccccc2)C=CC1c1ccccc1 (stereo unspecified) | 21.3 | 18.7 | 10.9 | -25.9 | -43 | -37.3 | -26.9 | -23 | 24.8 | -21.5
COC(=O)C1=C(C)N(c2ccccc2)C=C(C)C1c1ccccc1 (stereo unspecified) | 11 | 8.1 | 8.4 | -21.1 | -48 | -37.4 | -14.1 | -33.1 | 11 | -22.7
CCOC(=O)C1=C(C)N(c2ccc(Br)cc2)C=CC1c1ccccc1 (stereo unspecified) | 12.5 | 12.1 | 12 | -18.7 | -28.4 | -32.1 | -14.8 | -35.7 | 18.3 | -20.7
